Screening data from PubChem BioAssay.
Sampled rows, rich in hits. Any-hit rate of the full collection: about 0.72%.
STK33 kinase inh = inhibitors of human STK33 kinase | Q9BYT3 | purified STK33, MBP phosphorylation, ADP-Glo luminescence | inhibition, % at 10 µM | 320,000 compounds, 0.073% hits | AID 2661;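 active = inhibition at or above 25%, using the most active replicate where run in duplicate; inactive = inhibition below 25%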
PolyA inhibitor = yeast polyadenylation inhibition; S. cerevisiae SKY197-pL101 polyadenylation reporter, beta-gal luminescence; efflux-impaired pdr1/pdr3 knockout yeast; score 100 = 6 SD above DMSO; activity score, % at 12 µM; 300,000 compounds, 0.02% hits;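 active = lowest replicate activity score at least 50, where 100 means six control SD above control mean; inconclusive = lowest score under 50 but half or more replicates reach 50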;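 note: yeast exposed to compound for 9 h at 30 °C; higher score means more reporter readthrough which indicates perturbed polyadenylation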
AI-2 QS modul = Vibrio harveyi AI-2 quorum sensing modulation; 300,000 compounds, 0.4% hits; Vibrio harveyi JMH597 AI-2 luminescence/OD600 ratio, 9 h; active compounds read low; strain lacks LuxN and CqsS sensors; 0 = neutral-control median; AID 2094; activity change, % at 7.5 µM; in the data active = activity change below about -75%, passing the limit was not always enough; inconclusive = no clear call, values can overlap the other calls;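 note: luminescence divided by OD600 gain over 9 h not by final OD600 alone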
Yeast superoxide = lowers age-related superoxide in aged yeast cells | S. cerevisiae aged cells, superoxide DHE fluorescence; active compounds read low | superoxide response (% of plate mean), % at 10 µM | 330,000 compounds, 0.18% hits | AID 2690;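 active = superoxide response under a set limit, about three screen SD below normal, cut at about 65% in these data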;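 note: yeast aged for seven days with compound at 30 °C before DHE staining; 100% = average MFI of all compound-treated wells on the plate with controls excluded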
GSK3beta inhib = human GSK3beta kinase inhibition. P49841. GST-GSK3beta kinase, ADP-Glo luminescence, 60 min; active compounds read low. activity score (negative = inhibition), % at 10 µM. 300,000 compounds, 0.038% hits. AID 2097;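 active = more than half of replicate wells score below -50%, meaning over 50% inhibition versus plate controls; inconclusive = some replicates but at most half score below -50%; inactive = no replicate scores below -50%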;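 note: 0% = median DMSO wells and -100% = median GW8510 positive control wells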
Target sequence (P49841 whole entry, looked up): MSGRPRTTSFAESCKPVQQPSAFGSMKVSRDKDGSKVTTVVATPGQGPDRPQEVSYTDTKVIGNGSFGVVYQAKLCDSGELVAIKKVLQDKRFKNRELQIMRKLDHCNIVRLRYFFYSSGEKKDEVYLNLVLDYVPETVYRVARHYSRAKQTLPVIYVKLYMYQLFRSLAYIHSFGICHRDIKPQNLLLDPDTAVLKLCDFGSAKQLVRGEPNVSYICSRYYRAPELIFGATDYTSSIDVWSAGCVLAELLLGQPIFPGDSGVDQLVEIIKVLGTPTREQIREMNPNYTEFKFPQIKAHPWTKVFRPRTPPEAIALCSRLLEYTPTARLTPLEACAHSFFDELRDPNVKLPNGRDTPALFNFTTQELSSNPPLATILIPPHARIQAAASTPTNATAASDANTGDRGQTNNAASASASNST
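test system = GST-tagged human GSK3beta kinase, cell-free | reagent = 25 µM ATP with peptide substrate | dosing = one dose of 10 µM per compound | schedule = 60 min reaction, RT | detection = luminescent ADP-Glo measurement of ADP formed | control set = DMSO neutral wells and GW8510 at 20 µM as positive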
GSK3 alpha inh = inhibitors of human GSK-3 alpha kinase; ADP-Glo luminescence, 60 min; inhibition, % at 10 µM; 320,000 compounds, 0.1% hits;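 active = more than half of replicates show inhibition above 20%; inconclusive = some but at most half of replicates above 20% inhibition; inactive = no replicate shows inhibition above 20%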;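 note: GST-tagged GSK-3 alpha with peptide substrate and 25 µM ATP; 0% = DMSO neutral wells and 100% = GW8510 positive control wells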
JMH597 growth = retest: blocks Vibrio harveyi JMH597 growth; shares compounds with AI-2 QS modul; OD600 absorbance, 9 h; lacks LuxN and CqsS sensors; growth inhibition, % at 7.5 µM; 750 compounds, 1% hits; AID 2726;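 active = every replicate shows growth inhibition above 50%; inconclusive = at least half, but not all, replicates pass that cutoff; inactive = fewer than half of replicates pass it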
BB721 const-QS lum = retest counter-screen: BB721 constitutive quorum sensing luminescence decrease. shares compounds with AI-2 QS modul. Vibrio harveyi BB721 luminescence, 9 h. inhibition, % at 7.5 µM. 750 compounds, 95% hits. AID 2727;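 active = inhibition above about 80% in every replicate, not just on average, limit read from the data; inconclusive = at least half of replicates past the limit, but not all; inactive = fewer than half of replicates past the limit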
BB721 growth = retest: blocks Vibrio harveyi BB721 growth; shares compounds with AI-2 QS modul; OD600 absorbance, 9 h; growth inhibition, % at 7.5 µM; 750 compounds, 3% hits;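 active = every replicate shows growth inhibition above 50%; inconclusive = at least half but not all replicates above 50% inhibition; inactive = under half of replicates above 50% inhibition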
AI-2 QS JMH597 = Vibrio harveyi AI-2 signaling luminescence modulation – JMH597 strain, confirmation. shares compounds with AI-2 QS modul. Vibrio harveyi JMH597 AI-2 quorum sensing luminescence, 9 h; luxN and CqsS knockout, AI-2 only. inhibition, % at 7.5 µM. 750 compounds, 97% hits. AID 2736;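 active = every replicate shows more than 75% inhibition of signal versus neutral control wells; inconclusive = half to three quarters of replicates exceed 75% inhibition; inactive = fewer than half of replicates exceed 75% inhibition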
An asterisk follows results filed as active; ? = inconclusive; / = no result given.

SMILES | STK33 kinase inh | PolyA inhibitor | AI-2 QS modul | Yeast superoxide | GSK3beta inhib | GSK3 alpha inh | JMH597 growth | BB721 const-QS lum | BB721 growth | AI-2 QS JMH597
COc1ccc(N2CCOCC2)c(NC(=O)c2ccc3c(c2)OCO3)c1 | 2 | 4 | 9 | 103 | 2 | 0 | / | / | / | /
CC(=O)c1cccc(NC(=S)NCc2ccccc2)c1 | -2 | -1 | 19 | 94 | -4 | -1 | / | / | / | /
CC12CCC(=O)N1C(C(=O)Nc1ccc(SC(F)F)cc1)CS2 (stereo not given) | 1 | 0 | -94* | 100 | 3 | 1 | 24 | 95* | 17 | 96*
CC1Cc2cc(S(=O)(=O)N3CCC(C(=O)NCc4ccco4)CC3)ccc2N1C(=O)C1CCC1 (stereo not given) | 0 | 11 | 13 | 111 | 2 | -1 | / | / | / | /
O=C(Oc1ccc2c(=O)c(Oc3ccc4ccccc4c3)coc2c1)c1cccnc1 | -1 | -14 | -89* | 114 | 3 | -2 | 19 | 97* | ? | 97*
Cc1ccc(CNC(=O)Nc2cccc(C)c2)cc1 | -1 | -6 | -90* | 99 | 1 | -1 | 12 | 99* | 25 | 99*
CC1(c2ccc3c(c2)OCO3)NC(=O)N(CC(=O)NCCC2=CCCCC2)C1=O (stereo not given) | -2 | 10 | -87* | 95 | 1 | -1 | 12 | 90* | 22 | 95*
CC(CNC(=O)c1cc(COc2c(F)cccc2F)on1)Oc1cccnc1 (stereo not given) | 0 | 8 | -91* | 121 | 1 | 0 | 25 | 94* | 20 | 96*
CCC1CCCCN1S(=O)(=O)c1ccc(NC(=O)C2CCCO2)cc1 (stereo not given) | 1 | 3 | 9 | 99 | 0 | -8 | / | / | / | /
O=C(c1cc2cc(F)ccc2[nH]1)N1CCN(C(=O)c2ccco2)CC1 | 1 | 1 | -84* | 103 | -3 | 1 | -18 | 85* | 2 | 91*
COc1cccc(/C=C/C(=O)NCc2ccc3c(c2)OCO3)c1 | -1 | -3 | -86* | 114 | 0 | -5 | 1 | 95* | 1 | 96*
Cc1ccccc1-n1nnnc1SCC(=O)NNC(=O)c1ccc(NC(=O)CC#N)cc1 | -2 | / | / | 93 | / | -3 | / | / | / | /
CSc1nnc(-c2ccccc2)o1 | -1 | -10 | ? | 90 | 1 | 1 | -1 | 10 | 8 | 8
COc1ccc(-c2onc3ccc(Br)cc23)cc1 | 1 | 9 | 17 | 105 | 2 | -2 | / | / | / | /
C/C(=N\Nc1nc2ccccc2[nH]1)c1ccc2c(c1)OCO2 | 21 | -17 | 61 | 96 | 0 | -2 | / | / | / | /
CCOC(=O)C(=O)Nc1nccs1 | -1 | -4 | 14 | 86 | -1 | 0 | / | / | / | /
Cc1cccc(/C(N)=N/OC(=O)c2cccc3ccccc23)c1 | 1 | -5 | -85* | 109 | 0 | -2 | 62 | 97* | ? | 98*
COC(=O)c1ccc(COc2ccccc2/C=C/C(=O)c2ccc(OCC(=O)O)cc2)cc1 | 50* | -13 | -8 | 110 | -8 | -2 | / | / | / | /
CCOC(=O)/C=C1\SC(C)C(=O)N1CC(=O)N(CCC#N)c1ccccc1 (stereo not given) | -1 | / | / | 111 | / | 0 | / | / | / | /
COc1ccc(C2/C(=C(/O)c3ccccc3)C(=O)C(=O)N2C)cc1OC (stereo not given) | -1 | -17 | 4 | 92 | 2 | 0 | / | / | / | /
O=C(CSc1ccccc1)Nc1ccc(S(=O)(=O)NCC2CCCO2)cc1 (stereo not given) | 1 | 3 | -97* | 90 | 3 | -2 | 22 | 100* | -45 | 100*
CC1CCCCN1c1ccc(N)cc1C(N)=O (stereo not given) | -1 | 6 | 4 | 99 | 1 | 2 | / | / | / | /
O=C(NCCCN1CCCCC1)c1ccc2c(c1)NC(=O)c1ccccc1S2 | 3 | 3 | -5 | 97 | -4 | 6 | / | / | / | /
COc1ccc(Cc2nc(-c3ccc(Cl)cc3)no2)cc1 | 0 | 18 | -88* | 102 | 0 | 1 | 10 | 97* | -5 | 98*
O=C(Cc1ccc(Br)cc1)Nc1ccc(S(=O)(=O)NCC2CCCO2)cc1 (stereo not given) | -2 | 3 | -96* | 102 | -3 | -1 | 31 | 99* | -173 | 99*
SMILES | STK33 kinase inh | PolyA inhibitor | AI-2 QS modul | Yeast superoxide | GSK3beta inhib | GSK3 alpha inh | JMH597 growth | BB721 const-QS lum | BB721 growth | AI-2 QS JMH597
CCCCc1ccc(N/C(N)=N/c2nc(C)cc(C)n2)cc1 | 1 | 15 | 14 | 95 | -5 | -5 | / | / | / | /
COc1ccc(N(CC2CO2)S(=O)(=O)c2ccc(C)cc2)cc1 (stereo not given) | -1 | 6 | / | 108 | / | 2 | / | / | / | /
CN(CCCS(=O)(=O)[O-])c1ccc(/C=C/c2ccc3ccccc3[n+]2C)cc1 | 3 | 11 | 9 | 90 | 3 | 2 | / | / | / | /
Cc1c(CN(C)C(=O)/C=C/c2ccc([N+](=O)[O-])cc2)cnn1C | 0 | 22 | 13 | 92 | 3 | 1 | / | / | / | /
O=C(/C=C/c1cnc2ccccc2n1)NC12CC3CC(CC(C3)C1)C2 | 2 | -24 | 36 | 94 | 3 | 5 | / | / | / | /
O=S(=O)(c1ccc2ccccc2c1)N1CCN(C(=S)Nc2ccccc2F)CC1 | -1 | 2 | -97* | 91 | -3 | / | 25 | 100* | -25 | 100*
CN(Cc1ccccc1)C(=O)COC(=O)c1cc(NS(=O)(=O)c2cccs2)ccc1O | -1 | -2 | -8 | 97 | 0 | -4 | / | / | / | /
O=C(/C=C/c1cccc(Cl)c1)NCc1cccs1 | 0 | 0 | -83* | 79 | -4 | -1 | 16 | 90* | 15 | 91*
N/C(=N\OC(=O)CC1CCCCC1)c1cccc(Br)c1 | 0 | -9 | -80* | 121 | 4 | -6 | 22 | 96* | 28 | 96*
c1ccc2c(CSc3nnc(-c4ccncc4)o3)cccc2c1 | -1 | -15 | -83* | 93 | -26 | 33 | 5 | 94* | -8 | 96*
Cc1cc(C(=O)NNC(=O)c2ccc(S(=O)(=O)N(C)C)cc2)c(C)o1 | -2 | 12 | -84* | 78 | -1 | -4 | 12 | 88* | 12 | 93*
CCN(c1ccc(NC(=O)CN2C(=O)NC3(CCOc4ccccc43)C2=O)cc1)C(C)C (stereo not given) | -2 | -2 | -82* | 83 | 2 | -4 | -16 | ? | -9 | 90*
Cc1ccc(Cn2nnc(C(=O)Nc3cc(C)ccc3C)c2N)cc1 | 0 | -1 | 4 | 114 | 3 | 0 | / | / | / | /
CN1CCN(C(=O)c2ccc3c(c2)S(=O)(=O)c2ccccc2C3=O)CC1 | 0 | 16 | 10 | 114 | -2 | 4 | / | / | / | /
